Source: ChEMBL document CHEMBL1152237, “Sequence specific and high affinity recognition of 5'-ACGCGT-3' by rationally designed pyrrole-imidazole H-pin polyamides: thermodynamic and structural studies” (Bioorg Med Chem, 2008)
Activity calls are given as the source filed them. The calls are words filed in the database; no cut-off is given here.

What was measured:
Nucleic Acid [1] = assay: Binding affinity to 5'AAATTT3' sequence of non-cognate DNA assessed as change in melting temperature by thermal denaturation method; format: nucleic-acid assay
How it was run: (§1)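 Thermal melting in PO 0 buffer (10 mM sodium phosphate, 1 mM EDTA, pH 6.2). Oligonucleotides were reannealed first (70 °C for 1 min, then cooled to RT). Ramp from 25 to 95 °C at 0.5 °C/min, with Abs260 recorded every 0.5 °C. Tm was taken as the maximum of the first derivative, and ΔTm was the shift on ligand binding.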

[2] = Binding affinity to 5'ACGTGT3' sequence of cognate DNA at 5 uM by DnaseI footprinting assay
How it was run: (§2)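 DNA was incubated 30 min with ligand in TN buffer (10 mM Tris, 10 mM NaCl, pH 7). Digestion ran 3 min with DNase I in buffer containing NaCl, MgCl2 and MnCl2, then stopped on dry ice. Products were resolved on a 10% polyacrylamide/7.5 M urea gel and read by autoradiography.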

Nucleic Acid [3] = assay: Binding affinity to 5'ACCGGT3' sequence of non-cognate DNA assessed as change in melting temperature by thermal denaturation method; format: nucleic-acid assay; how it was run: as §1
[4] = Binding affinity to 5'ACGCGT3' sequence of cognate DNA at 0.5 uM by DnaseI footprinting assay; how it was run: as §2
Nucleic Acid [5] = assay: Binding affinity to 5'ACGCGT3' sequence of cognate DNA assessed as change in melting temperature by thermal denaturation method; format: nucleic-acid assay; how it was run: as §1
[6] = Binding affinity to 5'ACGCGT3' sequence of cognate DNA by surface plasmon resonance method
How it was run: (§3)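 SPR at 25 °C in degassed MES buffer (200 mM Na+, 10 mM MES, 1 mM EDTA, surfactant P20, pH 6.25). DNA hairpins were immobilized to about 400 RU, with one flow cell left blank. Ligand (0.1–400 nM) was injected at 20 µL/min for 12.5 min, then dissociated for 20 min. The surface was regenerated with 500 mM NaCl/25 mM NaOH. Global 1:1 kinetic fit; Keq = ka/kd.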

[7] = Binding affinity to 5'ACCGGT3' sequence of non-cognate DNA by surface plasmon resonance method; how it was run: as §3
[8] = Binding affinity to 5'ACCGGT3' sequence of non-cognate DNA assessed as heat change by isothermal titration colorimetry
How it was run: (§4)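 ITC at 25, 30 and 35 °C. DNA (2 µM in PO 5) was titrated with ligand (0.5 mM in PO 5) in 3 µL injections every 300 s, 50 injections in total. One-site model fit, with a linear fit subtracted to remove non-specific heat. ΔG was taken from SPR Keq as −RT ln Keq.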

[9] = Binding affinity to 5'ACGCGT3' sequence of cognate DNA assessed as exothermic enthalpy at 25 to 50 degC by isothermal titration colorimetry
[10] = Binding affinity to 5'AAATTT3' sequence of non-cognate DNA assessed as heat change by isothermal titration colorimetry; how it was run: as §4
[11] = Binding affinity to 5'AAATTT3' sequence of non-cognate DNA by surface plasmon resonance method; how it was run: as §3

| ΔTm (Nucleic Acid [1]) | Activity [2] | ΔTm (Nucleic Acid [3]) | Activity [4] | ΔTm (Nucleic Acid [5]) | K [6] | K [7] | Activity [8] | Activity [9] | Activity [10] | K [11] | Structure (SMILES) |
| --- | --- | --- | --- | --- | --- | --- | --- | --- | --- | --- | --- |
| 0.1 °C | Active | 0.1 °C | Active | 3 °C | 7.1 ×10⁶ /M |  |  |  |  |  | CN(C)CCNC(=O)c1nc(NC(=O)c2cc(NC(=O)c3nc(NC(=O)c4cccn4C)cn3C)cn2C)cn1C |
| 9.3 °C |  | 14.1 °C |  | > 30 °C | 2 ×10¹⁰ /M | 1.1 ×10⁸ /M | inactive | Active | inactive | 5 ×10⁵ /M | CN(C)CCNC(=O)c1nc(NC(=O)c2cc(NC(=O)c3nc(NC=O)cn3C)cn2CCOCCOCCn2cc(NC(=O)c3nc(NC=O)cn3C)cc2C(=O)Nc2cn(C)c(C(=O)NCCN(C)C)n2)cn1C |
| 0.9 °C |  | 1.1 °C |  | 7.8 °C | 1.9 ×10⁸ /M | 2.2 ×10⁵ /M | inactive |  | inactive | 5.3 ×10⁴ /M | CN(C)CCNC(=O)c1nc(NC(=O)c2cc(NC(=O)c3nc(NC=O)cn3C)cn2C)cn1C |
